# Columns and labels:
# Conditions in all cases: stereoisomer not certain
# UniProt Q8VGX8 = molecular target: T1, UniProt Q8VGX8
# T1 sequence (whole entry): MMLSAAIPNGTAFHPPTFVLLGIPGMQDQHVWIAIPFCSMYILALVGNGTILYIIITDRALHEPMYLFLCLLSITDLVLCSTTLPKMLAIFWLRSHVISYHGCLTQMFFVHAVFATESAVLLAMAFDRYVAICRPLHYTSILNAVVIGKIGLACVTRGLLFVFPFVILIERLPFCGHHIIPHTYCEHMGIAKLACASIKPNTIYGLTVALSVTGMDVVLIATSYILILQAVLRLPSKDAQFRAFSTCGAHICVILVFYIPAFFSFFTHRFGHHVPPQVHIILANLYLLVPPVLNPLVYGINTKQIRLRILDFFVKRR
# Outline: (§1)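 Assay methods differ from source to source, frequently being transient luciferase assays in mammalian cell lines. For each receptor–molecule pair, the label responsive (active) applies when the original authors judged the measured signal statistically different from baseline, and non-responsive (inactive) applies otherwise.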
# UniProt Q8VGZ2 = molecular target: T2, UniProt Q8VGZ2
# T2 sequence (whole entry): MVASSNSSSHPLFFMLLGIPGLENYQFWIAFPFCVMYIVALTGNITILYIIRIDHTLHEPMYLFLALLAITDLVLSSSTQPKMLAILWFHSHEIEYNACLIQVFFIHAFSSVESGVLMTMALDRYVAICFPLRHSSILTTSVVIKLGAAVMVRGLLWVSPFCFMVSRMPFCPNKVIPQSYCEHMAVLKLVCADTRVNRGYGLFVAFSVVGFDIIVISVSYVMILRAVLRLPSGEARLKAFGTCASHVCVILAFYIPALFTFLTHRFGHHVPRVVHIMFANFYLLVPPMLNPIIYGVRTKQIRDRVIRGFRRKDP
# Outline: as §1
# UniProt Q8VGZ7 = molecular target: T3, UniProt Q8VGZ7
# T3 sequence (whole entry): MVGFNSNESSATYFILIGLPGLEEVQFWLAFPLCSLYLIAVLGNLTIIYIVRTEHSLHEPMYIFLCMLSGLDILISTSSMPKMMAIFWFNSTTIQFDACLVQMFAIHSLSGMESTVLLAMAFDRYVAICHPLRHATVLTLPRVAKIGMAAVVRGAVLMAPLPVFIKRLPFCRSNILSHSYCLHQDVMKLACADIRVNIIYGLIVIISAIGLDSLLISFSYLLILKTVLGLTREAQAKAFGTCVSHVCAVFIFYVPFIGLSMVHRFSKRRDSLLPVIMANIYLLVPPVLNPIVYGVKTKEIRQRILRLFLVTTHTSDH
# Outline: as §1
# UniProt Q8VH16 = molecular target: T4, UniProt Q8VH16
# T4 sequence (whole entry): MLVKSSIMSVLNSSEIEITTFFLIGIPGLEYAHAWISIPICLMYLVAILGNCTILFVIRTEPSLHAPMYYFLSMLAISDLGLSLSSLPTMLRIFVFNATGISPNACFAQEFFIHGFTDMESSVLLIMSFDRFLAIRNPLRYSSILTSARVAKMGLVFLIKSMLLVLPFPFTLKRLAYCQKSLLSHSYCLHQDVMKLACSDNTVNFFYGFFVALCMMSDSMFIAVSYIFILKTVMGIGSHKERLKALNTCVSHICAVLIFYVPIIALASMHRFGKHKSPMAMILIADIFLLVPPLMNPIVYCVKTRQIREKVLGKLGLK
# Outline: as §1
# UniProt Q8VH18 = molecular target: T5, UniProt Q8VH18
# T5 sequence (whole entry): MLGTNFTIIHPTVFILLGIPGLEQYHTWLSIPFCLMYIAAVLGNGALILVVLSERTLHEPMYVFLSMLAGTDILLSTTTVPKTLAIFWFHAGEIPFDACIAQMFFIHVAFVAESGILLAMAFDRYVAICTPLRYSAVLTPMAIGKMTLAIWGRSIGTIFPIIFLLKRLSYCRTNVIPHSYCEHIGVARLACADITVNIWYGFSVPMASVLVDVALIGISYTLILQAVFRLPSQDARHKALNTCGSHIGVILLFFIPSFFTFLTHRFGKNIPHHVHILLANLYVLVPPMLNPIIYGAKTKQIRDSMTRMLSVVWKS
# Outline: as §1
# UniProt Q8VH20 = molecular target: T6, UniProt Q8VH20
# T6 sequence (whole entry): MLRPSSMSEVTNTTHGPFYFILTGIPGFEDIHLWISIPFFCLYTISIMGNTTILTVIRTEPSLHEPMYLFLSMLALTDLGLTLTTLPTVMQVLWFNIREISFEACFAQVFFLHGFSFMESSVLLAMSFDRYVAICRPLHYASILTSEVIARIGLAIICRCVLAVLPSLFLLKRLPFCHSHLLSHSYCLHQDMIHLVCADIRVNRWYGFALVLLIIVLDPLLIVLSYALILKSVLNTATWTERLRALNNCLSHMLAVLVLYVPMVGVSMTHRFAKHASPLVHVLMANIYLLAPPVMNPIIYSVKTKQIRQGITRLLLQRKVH
# Outline: as §1
# UniProt Q8VH21 = molecular target: T7, UniProt Q8VH21
# T7 sequence (whole entry): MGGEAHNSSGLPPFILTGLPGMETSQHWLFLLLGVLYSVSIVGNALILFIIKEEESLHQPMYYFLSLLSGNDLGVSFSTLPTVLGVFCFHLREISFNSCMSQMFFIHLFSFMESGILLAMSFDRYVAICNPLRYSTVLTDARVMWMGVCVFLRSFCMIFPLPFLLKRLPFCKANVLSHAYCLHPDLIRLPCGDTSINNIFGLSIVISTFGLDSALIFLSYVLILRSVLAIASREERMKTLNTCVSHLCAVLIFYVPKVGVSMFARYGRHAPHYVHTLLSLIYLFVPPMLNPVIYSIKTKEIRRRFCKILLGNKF
# Outline: as §1
# UniProt Q8VGY6 = molecular target: T8, UniProt Q8VGY6
# T8 sequence (whole entry): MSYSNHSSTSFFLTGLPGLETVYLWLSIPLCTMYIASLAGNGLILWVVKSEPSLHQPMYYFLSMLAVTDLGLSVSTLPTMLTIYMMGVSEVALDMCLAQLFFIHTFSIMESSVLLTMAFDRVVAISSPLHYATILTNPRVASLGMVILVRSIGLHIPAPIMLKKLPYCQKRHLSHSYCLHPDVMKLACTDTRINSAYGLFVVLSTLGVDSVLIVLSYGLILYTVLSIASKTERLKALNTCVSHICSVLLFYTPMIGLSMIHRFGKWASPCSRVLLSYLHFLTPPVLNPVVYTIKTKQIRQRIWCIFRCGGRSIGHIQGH
# Outline: as §1
# UniProt Q8VH10 = molecular target: T9, UniProt Q8VH10
# T9 sequence (whole entry): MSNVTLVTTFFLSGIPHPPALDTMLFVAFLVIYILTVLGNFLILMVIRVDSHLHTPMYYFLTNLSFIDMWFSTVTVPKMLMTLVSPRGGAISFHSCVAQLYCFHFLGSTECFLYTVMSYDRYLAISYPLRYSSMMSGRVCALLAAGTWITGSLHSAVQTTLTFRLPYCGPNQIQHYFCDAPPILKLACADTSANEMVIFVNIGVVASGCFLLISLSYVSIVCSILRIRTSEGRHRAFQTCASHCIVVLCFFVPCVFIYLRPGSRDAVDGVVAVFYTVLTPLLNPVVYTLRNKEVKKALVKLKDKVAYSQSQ
# Outline: as §1
# UniProt Q920P1 = molecular target: T10, UniProt Q920P1
# T10 sequence (whole entry): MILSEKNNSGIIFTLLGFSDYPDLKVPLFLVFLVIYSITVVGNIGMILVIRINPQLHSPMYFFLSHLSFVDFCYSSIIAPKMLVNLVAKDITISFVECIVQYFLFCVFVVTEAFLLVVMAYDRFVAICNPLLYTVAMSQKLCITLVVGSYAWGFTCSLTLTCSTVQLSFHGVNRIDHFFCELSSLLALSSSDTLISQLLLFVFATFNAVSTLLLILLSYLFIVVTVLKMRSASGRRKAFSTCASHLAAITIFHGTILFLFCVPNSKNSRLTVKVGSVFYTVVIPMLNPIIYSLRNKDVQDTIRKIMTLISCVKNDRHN
# Outline: as §1
SMILES,odorant receptor agonist call (UniProt Q8VGX8),odorant receptor agonist call (UniProt Q8VGZ2),odorant receptor agonist call (UniProt Q8VGZ7),odorant receptor agonist call (UniProt Q8VH16),odorant receptor agonist call (UniProt Q8VH18),odorant receptor agonist call (UniProt Q8VH20),odorant receptor agonist call (UniProt Q8VH21),odorant receptor agonist call (UniProt Q8VGY6),odorant receptor agonist call (UniProt Q8VH10),odorant receptor agonist call (UniProt Q920P1)
O=C([O-])CCCCCCCC(=O)[O-].[H+].[H+],inactive,inactive,inactive,inactive,inactive,inactive,inactive,,,
O=C([O-])CCCCCCC(=O)[O-].[H+].[H+],inactive,inactive,inactive,inactive,inactive,inactive,inactive,,,
CCCCCCC(=O)[O-].[H+],active,active,inactive,,active,active,,inactive,inactive,
CCCC(C)=O,inactive,inactive,inactive,,inactive,inactive,,inactive,inactive,
OCCCCCCCCCO,,inactive,inactive,inactive,,inactive,inactive,,,
O=C(O)CCCCCC(=O)O,inactive,,,,inactive,,,,,
O=C(O)CCCCCBr,active,inactive,inactive,inactive,inactive,active,inactive,,,
CC(C)=CCCC(C)=CCO,inactive,inactive,inactive,inactive,,inactive,inactive,inactive,inactive,inactive
CCCCCCCOC(=O)C(C)C,,inactive,inactive,inactive,,inactive,inactive,,,
O=C([O-])CCCCC(=O)[O-].[H+].[H+],inactive,,,,inactive,,,,,
O=c1ccc2ccccc2o1,inactive,inactive,inactive,,,inactive,,inactive,inactive,
Cc1ccc(C(C)C)cc1,,inactive,inactive,inactive,,inactive,inactive,,,
O=C(O)C1CCC1,,inactive,inactive,inactive,,inactive,active,,,
O=C(O)CCCCCCCCC(=O)O,,inactive,inactive,inactive,,inactive,inactive,,,
CCCCC=O,,inactive,inactive,inactive,inactive,inactive,inactive,,,
CCC(C(=O)O)c1ccccc1 (stereo not given),inactive,inactive,inactive,,,inactive,,inactive,inactive,

SMILES,odorant receptor agonist call (UniProt Q8VGX8),odorant receptor agonist call (UniProt Q8VGZ2),odorant receptor agonist call (UniProt Q8VGZ7),odorant receptor agonist call (UniProt Q8VH16),odorant receptor agonist call (UniProt Q8VH18),odorant receptor agonist call (UniProt Q8VH20),odorant receptor agonist call (UniProt Q8VH21),odorant receptor agonist call (UniProt Q8VGY6),odorant receptor agonist call (UniProt Q8VH10),odorant receptor agonist call (UniProt Q920P1)
COc1cc(C(=O)O)ccc1O,inactive,inactive,inactive,inactive,,inactive,inactive,active,inactive,inactive
CCCCOC(=O)C(C)OC(=O)CCC (stereo not given),inactive,inactive,inactive,,,inactive,,inactive,inactive,
c1ccccc1,inactive,inactive,inactive,inactive,,inactive,inactive,inactive,inactive,inactive
CC(C)=CCCC(C)=CCOC(=O)C(C)C,,inactive,inactive,inactive,,inactive,inactive,,,
COC(OC)c1ccccc1,,inactive,inactive,inactive,,inactive,inactive,,,
C=C(CC)CCCC(C)(C)O,,inactive,inactive,inactive,,inactive,inactive,,,
CCCCCCC(C=O)=Cc1ccccc1,,inactive,inactive,inactive,,inactive,inactive,,,
CCCCCCC(=O)OCCCC,,inactive,inactive,inactive,,inactive,inactive,,,
CCCCCC=CCCC=O,,active,inactive,inactive,,active,inactive,,,
CCc1occc(=O)c1O,,inactive,inactive,inactive,,inactive,inactive,,,
CC=CC(=O)C1=C(C)CCCC1(C)C,,inactive,inactive,inactive,,inactive,inactive,,,
CCC(C)O (stereo not given),,inactive,inactive,inactive,,inactive,inactive,,,
Cc1ccc(OC(=O)C(C)C)cc1,,inactive,inactive,inactive,,inactive,inactive,,,
C=C(C)C1CCC(C)C(O)C1 (stereo not given),,inactive,inactive,inactive,,inactive,inactive,,,
CCSSCC,,inactive,inactive,inactive,,inactive,inactive,,,
CCCCCCCCCCCO,,inactive,inactive,inactive,,inactive,inactive,,,

# From the M2OR odorant receptor database
